# Assay outcomes as filed in PubChem BioAssay.
# Most compounds without a hit are left out; they make up all but 3% or so of the library.
# SENP1 inh = human SENP1 catalytic domain inhibitors, primary screen, biochemical, FRET, uHTS; Sentrin-specific protease 1 (Homo sapiens), Q9P0U3; recombinant SENP1 catalytic domain, CyPet-SUMO1-YPet FRET cleavage; inhibition, % at 10 µM; actives 0.21% (n = 360,000); AID 624204, 2012;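 active = inhibition at least 30% at 10 µM, raw YFP signal under a set limit, fluorescence ratio 0.5 to 1.5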;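 note: 0% = enzyme with DMSO and 100% = no enzyme wells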
#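 Material: hSENP1 catalytic domain, recombinant; medium: Tris pH 8 with BME, BSA, NP40 and catalase; compound: single concentration of 10 µM compound, 0.5% DMSO final; technique: FRET read of cyan and yellow fluorescence; timing: 50 min enzyme reaction, room temperature, light-protected; reagent: SFCypet-SUMO1-SFYpet substrate at 25 nM; control set: no-enzyme low, enzyme-DMSO high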
# Cardio protect = cardioprotection against H2O2-induced cell death, primary screen, uHTS, H9c2 cells, ATPLite luminescence; actives 0.63% (n = 360,000); protection from H2O2 cell death, % at 20 µM; AID 588492, 2011; H9c2 cardiomyocytes, H2O2 injury protection, 2 h;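 active = compounds giving at least 50% protection of heart cells from peroxide-induced death in the single-dose screen, raw or plate-pattern-corrected value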;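 note: 0% = DMSO wells with peroxide and 100% = DMSO wells without peroxide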
# DSG3 Ab inh = inhibitors of pemphigus antibody binding to DSG3, primary screen, biochemical, bead-based, flow cytometry, scFv-GFP; DSG3-coupled beads, scFv-anti-DSG3-GFP binding; active compounds read low; binding (percent of control), % at 10 µM; actives 0.48% (n = 310,000); AID 588358, 2011;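 active = binding more than 3 SD below its plate's average and above zero; inconclusive = below that plate limit but binding exactly zero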;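 note: hits lower antibody fragment binding to DSG3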
# Myeloid diff MLP = induction of myeloid progenitor differentiation, primary screen, cell-based, flow cytometry, MLPCN library | calls only at 10 µM | ER-HoxA9 myeloid progenitors, lysozyme-GFP differentiation | actives 1% (n = 360,000) | AID 624256, 2012;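 active = normalized GFP-positive differentiation at or above the plate's own cutoff, the solvent-only control mean plus 3 SD; inconclusive = no clear call, values can overlap the other calls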;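 note: cells exposed to compound for four days before flow analysis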
# Granule exo inh = LAMP-1 surface exposure blockers, TALL-104 cells – cell-based, flow cytometry, MLPCN library, primary screen; inhibition, % at 10 µM; actives 0.66% (n = 360,000); TALL-104 LAMP-1 surface exposure; cells stimulated with thapsigargin and PMA;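 active = inhibition above about 55%, limit read from the data; inconclusive = no clear call, values can overlap the other calls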
# HNF4A DNA FP = change in binding of human HNF4A to DNA, primary screen, biochemical, fluorescence polarization, FITC-DNA; Hepatocyte nuclear factor 4-alpha (Homo sapiens), P41235; 1 h; activity change, % at 10 µM; actives 0.3% (n = 360,000); in the data active = activity change above about 30%, passing the limit was not always enough
# SENP1 inh conf = human SENP1 catalytic domain inhibitors, confirmation, biochemical, FRET endpoint, single concentration. inhibition, % at 10 µM. shares compounds with SENP1 inh. AID 651678, 2012. recombinant SENP1, CyPet-SUMO1-YPet FRET cleavage. actives 34% (n = 520); in the data active = inhibition mostly above about 35%, no sharp cut-off; inactive = mostly below about 32%;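 note: 0% = enzyme with DMSO and 100% = no enzyme control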
# SENP1 kin conf = human SENP1 catalytic domain inhibitors, confirmation, biochemical, kinetic FRET, single concentration; shares compounds with SENP1 inh; recombinant SENP1, CyPet-SUMO1-YPet FRET kinetic cleavage; inhibition, % at 10 µM; actives 26% (n = 520); in the data active = inhibition mostly above about 32%, no sharp cut-off; inactive = mostly below about 29%;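 note: 0% = DMSO with enzyme and 100% = no enzyme substrate only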
# Starred values were filed as active, the others as inactive; i = inactive; ? = inconclusive; . = no result shown; + = active, no number.
SMILES,SENP1 inh,Cardio protect,DSG3 Ab inh,Myeloid diff MLP,Granule exo inh,HNF4A DNA FP,SENP1 inh conf,SENP1 kin conf
CCOc1ccc(Nc2ncnc3c2cnn3Cc2ccccc2)cc1,-0.9,-1.4,99.2,i,-1.2,7.2,.,.
COc1ccccc1Cc1c(-c2cccc(Br)c2)nc2ccc(Cl)cn12,33.0*,-5.1,.,i,-5.8,33.9,5.9,-1.8
C[n+]1ccccc1/C=C1\Sc2ccccc2N1CCO,-4.3,-5.6,104.8,i,1.3,3.4,.,.
CCc1cc2c(N=Nc3c(O)[nH]c4ccccc34)ncnc2s1,58.7*,8.6,91.8,i,-3.5,22.5,4.1,-15.0
C=CCn1c(=NC(=O)c2ccc(S(=O)(=O)N3CCCc4ccccc43)cc2)sc2cc(S(N)(=O)=O)ccc21,1.3,-11.2,124.5,i,-0.1,0.3,.,.
COc1ccc(-c2ccccc2C2=CC(=O)CC(C)(C)C2=O)cc1,32.8*,-2.1,99.5,i,-6.9,3.6,-2.2,1.0
COc1ccccc1Cc1c(-c2ccc(Cl)cc2)nc2ccc(Br)cn12,42.0*,-2.8,.,i,-1.5,34.1,-3.4,1.4
COc1ccc(/C=N/NC(=O)c2ccccc2Cl)cc1CSc1nc2ccccc2s1,2.9,-1.4,.,.,-2.2,2.3,.,.
N#Cc1ccc2nc3c(nc2c1)CCCC3,0.6,12.1,97.0,i,1.5,-0.9,.,.
COc1cc2cc(CCO)oc(=O)c2cc1OC,0.0,22.7,104.7,i,-2.5,-2.6,.,.
COc1cccc(-c2nc(SC)nc3sc(C(=O)NC(C)(C)C)c(N)c23)c1,37.4*,6.6,99.0,i,-2.3,3.1,47.9*,37.2*
COc1cccc(CNC(=O)Cc2ccc(-c3ccccc3)cc2)c1,55.2*,0.1,94.6,.,28.7,7.2,18.1,20.1
COc1cc(/C=C2\SC(=S)N(CCC(=O)Nc3ccc(O)cc3)C2=O)cc(OC)c1OC,14.2,18.5,?,i,-0.1,2.4,.,.
COc1cc2cc(C)c(SCC(=O)N3CCOCC3)nc2cc1OC,32.5*,3.0,105.0,i,-2.6,-2.5,20.6,16.2
CSCCC(NC(=O)C12CC3CC(CC(C3)C1)C2)C(=O)OCC(=O)c1ccc(Cl)cc1 (centres undefined),2.6,-7.1,.,i,3.9,-2.8,.,.
COc1ccc(NC(=O)C2(C)Cc3c(-c4ccc(N(C)C)cc4)ccnc3O2)cc1 (centres undefined),-1.5,1.3,.,i,-2.8,4.9,.,.
COc1ccccc1N1CCN(Cc2ccc(O)c3ncccc23)CC1,-3.5,37.0,101.8,?,3.9,-1.0,.,.
CCCCCOc1ccc(C(=O)CCN2CCOCC2)cc1,0.3,-2.1,101.8,i,7.2,0.9,.,.
O=C(Nc1ccc(Cl)cc1)c1ccc2c(c1)S(=O)(=O)c1ccccc1C2=O,32.6*,-7.7,104.8,i,-3.7,-3.2,-21.9,-15.2
O=C(CNC(=O)c1ccccc1Br)N/N=C/c1cc(Br)ccc1O,-101.9,74.3*,100.5,i,-1.2,0.8,.,.
CC(C)(C)OC(=O)N/N=C/c1ccc(N2CCOCC2)s1,43.5*,3.2,100.4,i,-8.0,41.7*,64.4*,43.4*
CCOc1ccc(NC(=O)/C=C/c2ccccc2)c([N+](=O)[O-])c1,37.1*,-4.4,.,i,-3.2,8.8,14.8,10.3
Fc1ccc(C2=CC(c3cccs3)n3nnnc3N2)cc1 (centres undefined),33.4*,-2.0,100.6,i,-8.5,-1.7,9.5,10.8
Cc1cc(NC(=O)CSc2nc3c(C)ccc(C)c3cc2C#N)no1,68.2*,-3.5,104.9,i,29.2,4.5,15.4,11.8
COC1CCCN(Cc2cn(C)nc2-c2ccc(Oc3ccccc3)cc2)C1 (centres undefined),-1.3,5.1,128.9,i,0.4,1.6,.,.
SMILES,SENP1 inh,Cardio protect,DSG3 Ab inh,Myeloid diff MLP,Granule exo inh,HNF4A DNA FP,SENP1 inh conf,SENP1 kin conf
O=C(Nc1ccc(Nc2ccccc2)cc1)c1ccccc1,.,.,104.9,.,.,.,.,.
Cc1nnc(SCCn2c(N3CCN(Cc4ccccc4)CC3)nc3c2c(=O)[nH]c(=O)n3C)s1,2.7,-2.1,100.0,i,-0.2,-4.2,.,.
O=C(/C=C/c1ccccc1)N1CCC[C@H]1CO,0.5,-0.6,93.1,i,-4.7,-0.5,.,.
COc1ccccc1NC(=O)CON=C(N)CC(=O)NC1CCCCC1,54.8*,1.0,101.6,+,2.9,-11.0,50.7*,45.8*
COc1ccc(NC(=O)CC23CC4CC(CC(Br)(C4)C2)C3)c(OC)c1,3.2,0.9,.,i,-4.0,-2.6,.,.
C[C@@H](c1ccccc1)N1C[C@H](COCc2ccccc2)Oc2cc(N3CC[C@@H](N(C)C)C3)ccc2S1(=O)=O,-2.0,.,.,i,50.1,3.6,.,.
COc1cc(/C=C/C(=O)OCC(=O)Nc2ccc(C)cc2[N+](=O)[O-])ccc1O,38.5*,1.8,97.0,i,2.3,-2.4,1.2,6.6
O=C(COC(=O)Cn1[nH]c(=O)c2ccccc2c1=O)NNC(=O)c1ccc(Br)cc1,2.1,82.9*,99.7,i,-4.8,4.3,.,.
N#C/C(=C\c1c(F)cccc1Cl)C(=O)NC1CC1,-2.0,-0.3,97.8,.,-0.1,0.0,.,.
Cc1c2ccncc2cc2c1[nH]c1ccccc12,-78.9,-10.5,150.1,?,0.8,8.7,.,.
O=[N+]([O-])c1ccc(Oc2cccc3cccnc23)c([N+](=O)[O-])c1,76.2*,4.6,103.4,+,30.2,3.4,24.7,15.7
O=C1CCCC2=C1Sc1ccc(Cl)cc1N2,72.1*,-4.2,100.5,i,23.9,2.3,93.3*,50.3*
CN(C)CCNc1ccc(CO)c2oc3ccc(O)cc3c(=O)c12,58.5*,12.9,91.5,.,6.1,7.2,64.6*,38.8*
Cc1ccc2[nH]c(CNC(=O)C3CCCCC3)cc2c1,-45.9,-3.4,114.7,i,-4.2,1.8,.,.
COc1ccc(-c2cc(NC(C)=O)c3ncc(-c4ccc(OC)c(OC)c4)n3c2)cc1OC,-28.9,66.8*,.,i,36.0,8.3,.,.
Cc1cc(NC(=S)N(CCN2CCCCC2)Cc2ccco2)ccc1Cl,-1.0,-23.4,108.1,i,4.5,-1.9,.,.
